The test system of this assay is Rattus norvegicus. Description: Cardioprotective activity in Sprague-Dawley rat model of myocardial ischemia-reperfusion injury assessed as reduction in MI/AR ratio at 1 to 10 mg/kg, iv bolus administered 15 mins prior to 30 mins LCX ligation by TTC staining-based fluorescence microscopy relative to placebo control. In kind it is functional, Myocardium. Also on record: scale not given: the % may be the effect or the level left. The following applies: dose mg/kg 1-10. The procedure, abridged: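 Anaesthetised animals underwent thoracotomy and pericardotomy, then LCX coronary ligation for 30 min followed by reperfusion. Agent was given in isotonic saline (pH-neutralised with NaOH, 285 mOsm), 1 mL/kg, before ligation. Fluorescent microspheres injected into the LV cavity during ischemia marked the area at risk. Hearts were excised after 24 h and cut into five 2 mm slices stained with 1% TTC. The MI/AR ratio was compared with placebo by Student's t-test.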

Residues, ends and D or L forms follow the SMILES beside them.

As for `O=C(O)CC[C@H](NC(=O)CCCC[C@@H]1CCSS1)C(=O)NCCS(=O)(=O)O`, the Activity is reported as 33%.

In the case of `O=C(CCCC[C@@H]1CCSS1)NC(CF)C(=O)O` (some centres undefined), the Activity stood at 10%. For `O=C(CCCC[C@@H]1CCSS1)NCCP(=O)(O)O` the value was 53%; for `C[C@H](NC(=O)[C@H](CCC(=O)O)NC(=O)CCCC[C@@H]1CCSS1)C(=O)O` [CMX-2043], 31%; for `NC(=O)CC[C@H](NC(=O)CCCC[C@@H]1CCSS1)C(=O)NCC(=O)O`, 17%. As for Ac-EAEAEGA-OH, the figure is 17%; as for `O=C(CCCC[C@@H]1CCSS1)NCCOP(=O)(O)O`, 47%; as for `CC(=O)N[C@@H](CCC(=O)O)C(=O)N[C@@H](C)C(=O)N[C@@H](CCC(=O)O)C(=O)N[C@@H](C)C(=O)O` (Ac-EAEA-OH), 23%. On to `O=C(CCCC[C@@H]1CCSS1)Nc1ccc(S(=O)(=O)O)cc1`, for which the Activity came out at 44%. As for `C[C@H](NC(=O)[C@H](Cc1ccc(O)cc1)NC(=O)CCCC[C@@H]1CCSS1)C(=O)O`, the figure is 31%; as for `O=C(CCCC[C@@H]1CCSS1)Nc1cccc(S(=O)(=O)O)c1`, 33%. As for `O=C(O)CCCC[C@@H]1CCSS1` [THIOCTIC ACID], the figure is 19%. As for `O=C(O)CN(CC(=O)O)C(=O)CCCC[C@@H]1CCSS1`, the figure is 21%.

With `O=C(CCCC[C@@H]1CCSS1)N[C@@H](CS(=O)(=O)O)C(=O)O`, the Activity is 30%. For `O=C(CCCC[C@@H]1CCSS1)N[C@@H](Cc1ccc(O)cc1)C(=O)O` the value was 29%. For `C[C@H](NC(=O)CCCC[C@@H]1CCSS1)C(=O)N[C@@H](CCC(=O)O)C(=O)O` the value was 24%; for `O=C(CCCC[C@@H]1CCSS1)NCCS(=O)(=O)O`, 45%; for `CC(=O)N[C@@H](CCC(=O)O)C(=O)N[C@@H](C)C(=O)O` (Ac-Glu-Ala-OH), 23%. As for `O=C(CCCC[C@@H]1CCSS1)Nc1ccc(C(=O)O)cc1`, the figure is 22%. On to `O=C(O)CC[C@H](NC(=O)CCCC[C@@H]1CCSS1)C(=O)O`, for which the Activity stood at 33%. For `O=C(O)CCNC(=O)CCCC[C@@H]1CCSS1` the value was 39%. For `O=C(O)CNC(=O)[C@H](CC(=O)O)NC(=O)CCCC[C@@H]1CCSS1` the value was 28%; for `O=C(CCCC[C@@H]1CCSS1)NCCOS(=O)(=O)O`, 30%; for `O=C(CCCC[C@@H]1CCSS1)N[C@@H](Cc1ccc(C(=O)O)cc1)C(=O)O`, 26%.
